These results are taken from ChEMBL document CHEMBL1821648, “(2S,3S)-sulfated pterosin C, a cytotoxic sesquiterpene from the Bangladeshi mangrove fern Acrostichum aureum” (J Nat Prod, 2011).

Structures are written as SMILES. Calls of active or inactive are those of the source. No cut-off for these calls is given here.

Assay [1] concerns AGS. Briefly: Induction of apoptosis in human AGS cells assessed as early apoptosis level at 150 ug/mL after 48 hrs by Annexin V-FITC apoptosis assay. In kind it is functional, cell-based. The gist of the method:
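AGS cells seeded at 40 × 10^4 per well and incubated 24 h at 37 °C under 5% CO2. Treated 24 and 48 h with test compound at 15 μg/mL, or cycloheximide at 150 μg/mL as positive control; untreated cells as negative control. Trypsinized, pelleted, then resuspended in binding buffer (0.1 M Hepes/NaOH, 1.4 M NaCl, 25 mM CaCl2). Stained with FITC-annexin V plus PI for 15 min, dark, room temperature. Flow cytometry within 1 h; early apoptosis counted as AV+/PI−.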

The test system of assay [2] is AGS. Put plainly: Cytotoxicity against human AGS cells after 48 hrs by MTT assay. In kind it is functional, cell-based. Summed up: (§1)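 Cells seeded at 1.0 × 10^4 to 3.5 × 10^4 per well and incubated 24 h at 37 °C under 5% CO2. Exposed to a range of compound concentrations for 48 h, washed, then given MTT for 2 h and lysed. Absorbance read at 560 nm 45 min after lysis; IC50 from probit analysis. Cycloheximide as positive control.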

Another assay deals with HT-29. Put plainly: Cytotoxicity against human HT-29 cells after 48 hrs by MTT assay. Format: functional, cell-based. The conditions noted are these: HT-29, 48 h. The gist of the method:
as §1

The test system of the next assay is MCF7. Briefly: Cytotoxicity against human MCF7 cells after 48 hrs by MTT assay. In kind it is functional, cell-based. The conditions noted are these: MCF7, 48 h. Summed up: as §1
In general terms: Tetrazolium assays rely on reduction of a dye to a coloured formazan, in cell work by metabolically active cells.

For another assay, the system named is MDA-MB-231. Briefly: Cytotoxicity against human MDA-MB-231 cells after 48 hrs by MTT assay. The note with it: MDA-MB-231, 48 h. In kind it is functional, cell-based. The gist of the method:
as §1

In a further assay the test system is NIH3T3. Briefly: Cytotoxicity against mouse NIH/3T3 cells after 48 hrs by MTT assay. The note with it: NIH3T3, 48 h. In kind it is functional, cell-based. Summed up:
as §1

Assay [3] has as its system AGS. Put plainly: Induction of apoptosis in human AGS cells assessed as early apoptosis level at 15 ug/mL after 24 hrs by Annexin V-FITC apoptosis assay. Format: functional. Summed up: (§2)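 Cells plated at 40 × 10^4 per well, grown 24 h at 37 C in 5% CO2, then exposed to compound at 15 μg/mL for the stated time. Harvested by rapid trypsinisation, pelleted, resuspended in binding buffer (0.1 M Hepes/NaOH, 1.4 M NaCl, 25 mM CaCl2). Stained with FITC-annexin V and PI for 15 min, dark, room temperature. Flow cytometry within 1 h; early apoptosis scored as AV+/PI−. Untreated cells as negative control, cycloheximide 150 μg/mL as positive control.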

Assay [4] relates to AGS. Briefly: Induction of apoptosis in human AGS cells assessed as early apoptosis level at 15 ug/mL after 48 hrs by Annexin V-FITC apoptosis assay. In kind it is functional. The gist of the method: as §2

As to `C[C@@H]1C[C@@H]([C@H](O)CC2CC(=O)NC(=O)C2)C(=O)[C@@H](C)C1` [CYCLOHEXIMIDE], in the assay with AGS [1], the outcome was Active. Also, the IC50 in the assay with AGS [2] is 3.6 µM; with HT-29, 12.8 µM; with MCF7 it was over 100 µM; in the assay with MDA-MB-231 it was 1.2 µM; in the assay with NIH3T3, 1.1 µM.

In the case of `Cc1cc2c(c(C)c1CCOS(=O)(=O)O)C(=O)[C@@H](C)[C@@H]2O`, the 50% inhibitory concentration (IC50) in the assay with AGS [2] was 23.9 µM; in the assay with HT-29, 68.8 µM; with MCF7, 64.4 µM; in the assay with MDA-MB-231, over 100 µM; in the assay on NIH3T3, 46.8 µM. Moreover, the Activity in the assay with AGS [3] amounted to 6.8%; in the assay on AGS [4] it was 25.2%.

The IC50 is the concentration that gives 50% inhibition. A lower IC50 goes with greater potency.
